The values that follow come from ChEMBL document CHEMBL1142065, “In vitro and in vivo activities of a new cephalosporin, FR264205, against Pseudomonas aeruginosa” (2007).

In brackets after ≈: the same amount, converted by molar mass. Activity calls are given as the source filed them.

Usually MIC50 stands for the lowest concentration that inhibits either 50% of growth or 50% of the strains tested, depending on the study. High values mean weaker potency, low ones greater potency. Usually MIC90 stands for the lowest concentration that inhibits either 90% of growth or 90% of the strains tested, depending on the study. A higher MIC90 goes with lower susceptibility. A word on the MIC: it is the smallest concentration in the dilution series that meets the test's criterion for growth inhibition. Read a low MIC as inhibition by little substance.

Assay [1] has as its system Pseudomonas aeruginosa. As to the kind of experiment: Antibacterial activity against ceftazidime-resistant Pseudomonas aeruginosa. The assay is classed as functional. A digest of the protocol: (§1)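 Agar dilution MIC per NCCLS (CLSI) M7-A7 on Mueller-Hinton agar with twofold serial drug dilutions. Inoculum 10^4 CFU per spot, aerobic incubation 18 to 20 h at 35°C. MIC is the lowest concentration preventing visible growth.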

Assay [2] relates to Pseudomonas aeruginosa. The assay is described as follows: Antibacterial activity against Pseudomonas aeruginosa. Format: functional. The method in brief:
as §1

The subject of assay [3] is Pseudomonas aeruginosa. The assay is described as follows: Antibacterial activity against imipenem-resistant Pseudomonas aeruginosa. The assay is classed as functional. A digest of the protocol:
as §1

Assay [4] has as its system Pseudomonas aeruginosa. The assay is described as follows: Antibacterial activity against ciprofloxacin-resistant Pseudomonas aeruginosa. The assay is classed as functional. A digest of the protocol:
as §1

Assay [5] relates to Escherichia coli. The assay is described as follows: Antibacterial activity against Escherichia coli C600 expressing ESBL TEM5. The assay is classed as functional. A digest of the protocol:
(§2)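 MIC by agar dilution (CLSI M7-A7) on Mueller-Hinton agar with twofold serial drug dilutions; 10^4 CFU spotted per spot; aerobic incubation 18 to 20 h at 35°C; MIC read as lowest concentration preventing visible growth.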

In assay [6] the test system is Pseudomonas aeruginosa. The assay is described as follows: Antibacterial activity against Pseudomonas aeruginosa KG4001 producing MexEF-OprN efflux pump. The assay is classed as functional. The method in brief: as §1
Assay [7] relates to Pseudomonas aeruginosa. As to the kind of experiment: Antibacterial activity against Pseudomonas aeruginosa 93. The assay is classed as functional. The method in brief: as §2
For assay [8], the system named is Pseudomonas aeruginosa. As to the kind of experiment: Antibacterial activity against Pseudomonas aeruginosa KG2212 producing MexAB-OprM efflux pump. Format: functional. A digest of the protocol:
as §1

Assay [9] deals with Pseudomonas aeruginosa. The assay is described as follows: Antibacterial activity against Pseudomonas aeruginosa 22029 expressing metallo beta lactamase. The assay is classed as functional. The method in brief: as §1
For assay [10], the system named is Escherichia coli. As to the kind of experiment: Antibacterial activity against Escherichia coli C600 expressing ESBL SHV4. The assay is classed as functional. A digest of the protocol:
as §2

Assay [11] deals with Escherichia coli. As to the kind of experiment: Antibacterial activity against Escherichia coli C600 expressing ESBL TEM3. The assay is classed as functional. The method in brief:
as §2

The subject of assay [12] is Pseudomonas aeruginosa. As to the kind of experiment: Antibacterial activity against Pseudomonas aeruginosa KG4545 producing MexXY efflux pump. The assay is classed as functional. A digest of the protocol:
as §1

The test system of assay [13] is Escherichia coli. The assay is described as follows: Antibacterial activity against Escherichia coli C600. Format: functional. The method in brief:
as §2

For assay [14], the system named is Pseudomonas aeruginosa. As to the kind of experiment: Antibacterial activity against Pseudomonas aeruginosa PAO4069 expressing inducible AmpC. The assay is classed as functional. The method in brief: as §1
Assay [15] deals with Pseudomonas aeruginosa. As to the kind of experiment: Reduction in susceptibility against Pseudomonas aeruginosa PAO1 after single passage. The assay is classed as functional, organism-based. A digest of the protocol:
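PAO1 passaged daily for five consecutive days in fresh Mueller-Hinton broth with twofold drug dilution series. Each next inoculum came from the tube at one-fourth the MIC. MIC change was followed across passages.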

In assay [16] the test system is Pseudomonas aeruginosa. The assay is described as follows: Antibacterial activity against Pseudomonas aeruginosa PAO1. Format: functional. The method in brief:
as §1

Assay [17] concerns Pseudomonas aeruginosa. The assay is described as follows: Antibacterial activity against Pseudomonas aeruginosa PAO1456 expressing constitutive AmpC. The assay is classed as functional. The method in brief:
as §1

Assay [18] relates to Escherichia coli. The assay is described as follows: Antibacterial activity against Escherichia coli C600 expressing OXA1. The assay is classed as functional. A digest of the protocol: as §2
Assay [19] relates to Escherichia coli. As to the kind of experiment: Antibacterial activity against Escherichia coli C600 expressing ESBL SHV3. The assay is classed as functional. The method in brief:
as §2

For assay [20], the system named is Pseudomonas aeruginosa. The assay is described as follows: Antibacterial activity against Pseudomonas aeruginosa PAO4222. Format: functional. A digest of the protocol:
as §1

The test system of assay [21] is Escherichia coli. As to the kind of experiment: Antibacterial activity against Escherichia coli C600 expressing ESBL TEM4. Format: functional. The method in brief:
as §2

Assay [22] concerns Escherichia coli. The assay is described as follows: Antibacterial activity against Escherichia coli C600 expressing ESBL TEM9. The assay is classed as functional. The method in brief:
as §2

Assay [23] deals with Escherichia coli. The assay is described as follows: Antibacterial activity against Escherichia coli C600 expressing ESBL TEM6. The assay is classed as functional. A digest of the protocol: as §2
Assay [24] deals with Escherichia coli. The assay is described as follows: Antibacterial activity against Escherichia coli C600 expressing ESBL CTX-M3. Format: functional. A digest of the protocol: as §2
Assay [25] relates to Escherichia coli. The assay is described as follows: Antibacterial activity against Escherichia coli C600 expressing TEM1. Format: functional. The method in brief:
as §2

Assay [26] deals with Escherichia coli. As to the kind of experiment: Antibacterial activity against Escherichia coli C600 expressing ESBL TEM8. Format: functional. A digest of the protocol: as §2
Assay [27] relates to Escherichia coli. As to the kind of experiment: Antibacterial activity against Escherichia coli C600 expressing ESBL OXA2. The assay is classed as functional. The method in brief: as §2
Assay [28] relates to Escherichia coli. As to the kind of experiment: Antibacterial activity against Escherichia coli C600 expressing ESBL TEM7. The assay is classed as functional. A digest of the protocol: as §2
Assay [29] deals with Escherichia coli. The assay is described as follows: Antibacterial activity against Escherichia coli C600 expressing ESBL CTX-M18. Format: functional. The method in brief: as §2
The test system of assay [30] is Pseudomonas aeruginosa. As to the kind of experiment: Antibacterial activity against Pseudomonas aeruginosa KG3056 producing MexCD-OprJ efflux pump. The assay is classed as functional. A digest of the protocol:
as §1

Assay [31] relates to Escherichia coli. The assay is described as follows: Antibacterial activity against Escherichia coli C600 expressing TEM2. The assay is classed as functional. A digest of the protocol:
as §2

In assay [32] the test system is Escherichia coli. As to the kind of experiment: Antibacterial activity against Escherichia coli C600 expressing ESBL SHV2. Format: functional. A digest of the protocol:
as §2

For assay [33], the system named is Escherichia coli. The assay is described as follows: Antibacterial activity against Escherichia coli C600 expressing SHV1. The assay is classed as functional. A digest of the protocol:
as §2

The test system of assay [34] is Pseudomonas aeruginosa. The assay is described as follows: Efficacy against Pseudomonas aeruginosa 93 pulmonary infection in mouse assessed as reduction in bacterial counts at 10 mg/kg, sc. Format: functional, organism-based. Also noted: dose 10 mg/kg. The method in brief:
(§3)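 Male ICR mice (4 weeks), made neutropenic with cyclophosphamide 200 mg/kg ip 4 days before infection. Under pentobarbital anesthesia (50 mg/kg iv) they were challenged intranasally with 3.30 log10 CFU of strain 93, grown on tryptic soy agar 35°C 20 h and suspended in saline. Dosed sc twice daily for 3 days from 3 h post-infection. Lung viable counts taken the day after last dose; 6 mice/dose.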

Assay [35] has as its system Pseudomonas aeruginosa. As to the kind of experiment: Efficacy against Pseudomonas aeruginosa 93 pulmonary infection in mouse assessed as reduction in bacterial counts at 2 mg/kg, sc. Format: functional, organism-based. Also noted: dose 2 mg/kg. The method in brief: as §3
Assay [36] deals with Pseudomonas aeruginosa. The assay is described as follows: Antibacterial activity against Pseudomonas aeruginosa FP1380 expressing constitutive AmpC. The assay is classed as functional. A digest of the protocol:
as §2

For the compound `O=C(O)c1cn(C2CC2)c2cc(N3CCNCC3)c(F)cc2c1=O` [CIPROFLOXACIN], the MIC50 in [1] turned out to be 2 µg/mL (≈ 6.04 µM); in [2], 0.25 µg/mL (≈ 0.754 µM); in [3] it was 1 µg/mL (≈ 3.02 µM); in assay [4] it was 8 µg/mL (≈ 24.1 µM). Further, the MIC90 came to 64 µg/mL (≈ 193 µM) in assay [1], 8 µg/mL (≈ 24.1 µM) in assay [2], 8 µg/mL (≈ 24.1 µM) in [3] and 64 µg/mL (≈ 193 µM) in assay [4].
With `CC(C)(O/N=C(\C(=O)N[C@@H]1C(=O)N2C(C(=O)[O-])=C(C[n+]3ccccc3)CS[C@H]12)c1csc(N)n1)C(=O)O` [CEFTAZIDIME], the MIC was 32 µg/mL (≈ 58.5 µM) in assay [5]; 2 µg/mL (≈ 3.66 µM) in [6]; 1 µg/mL (≈ 1.83 µM) in assay [7]; 2 µg/mL (≈ 3.66 µM) in [8]; more than 128 µg/mL in assay [9]; 128 µg/mL (≈ 234 µM) in assay [10]. The MIC turned out to be 32 µg/mL (≈ 58.5 µM) in [11]; 2 µg/mL (≈ 3.66 µM) in assay [12]; 0.25 µg/mL (≈ 0.457 µM) in [13]; 2 µg/mL (≈ 3.66 µM) in [14]; 2 µg/mL (≈ 3.66 µM) in [16]; 32 µg/mL (≈ 58.5 µM) in [17]. The MIC was 0.5 µg/mL (≈ 0.915 µM) in [18]; more than 128 µg/mL in [19]; 2 µg/mL (≈ 3.66 µM) in [20]; 32 µg/mL (≈ 58.5 µM) in assay [21]; 32 µg/mL (≈ 58.5 µM) in assay [22]; 64 µg/mL (≈ 117 µM) in assay [23]. The MIC in [24] was found to be 4 µg/mL (≈ 7.32 µM); in [25] it was 0.25 µg/mL (≈ 0.457 µM); in assay [26], 128 µg/mL (≈ 234 µM); in assay [27], 4 µg/mL (≈ 7.32 µM); in assay [28], 64 µg/mL (≈ 117 µM); in assay [29], 4 µg/mL (≈ 7.32 µM). Also, the MIC was 0.5 µg/mL (≈ 0.915 µM) in assay [30]; 1 µg/mL (≈ 1.83 µM) in [31]; 128 µg/mL (≈ 234 µM) in assay [32]; 1 µg/mL (≈ 1.83 µM) in assay [33]; more than 128 µg/mL in assay [36]. In addition, the MIC50 was determined as 64 µg/mL (≈ 117 µM) in assay [1], 2 µg/mL (≈ 3.66 µM) in [2], 4 µg/mL (≈ 7.32 µM) in assay [3] and 8 µg/mL (≈ 14.6 µM) in [4]. The MIC90 in assay [1] is 128 µg/mL (≈ 234 µM); in assay [2], 16 µg/mL (≈ 29.3 µM); in assay [3], 16 µg/mL (≈ 29.3 µM); in [4] it was 64 µg/mL (≈ 117 µM). The outcome in [15], in [34] and in [35] was Active.
